Assay [1] has as its target Intercellular adhesion molecule (ICAM-1), Integrin alpha-L/beta-2 (Homo sapiens) (UniProt P20701+P05362+P05107). The assay is described as follows: Inhibition of HL-60 cell adhesion mediated by interaction of LFA-1 and ICAM-1. The settings on record: concentration not given here. Set-up: concentration or dose not given beside the values. The format is functional, cell-based. The essentials: (§1)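 HL60 cells (LFA-1 positive, Mac-1 negative by FACS) were fluorochrome-labeled and added to immunoaffinity-purified recombinant soluble ICAM-1 immobilized on plastic. Incubation was 40 min at 37 °C, and nonadherent cells were washed off. Adherence was read on a fluorescence concentration analyzer. Values are IC50 (μM) or % inhibition at 10 μM, each from one assay run in five replicates.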

For assay [2], the system named is HL-60. The assay is described as follows: The inhibitory activity was measured on sLex/E-selectin mediated cells using cell/cell adherence assay on the HL60/IL-1beta HUVEC test system; no effect up to 20 µM. The settings on record: Homo sapiens.
Assay [3] concerns the target T1, Intercellular adhesion molecule (ICAM-1), Integrin alpha-L/beta-2 (Homo sapiens, UniProt P05107+P05362+P20701). The assay is described as follows: Inhibition of LFA-1 mediated HL60 cell adhesion to ICAM-1. The format is cell-based, HL-60. The essentials: as §1
Assay [4] can be described thus: The inhibitory activity was measured on VLA-4/VCAM-1 mediated cells using cell/cell adherence assay on the Ramos/IL-1beta HUVEC test system; no effect up to 20 pM. Type of assay: functional, cell-based. The settings on record: in the assay text read “20 µM” for “20 pM”. The procedure, abridged: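 Cell/cell adhesion used VLA-4-expressing Ramos B lymphoblastoid cells and HUVEC stimulated overnight with IL-1β to express VCAM-1. Adherence was quantified by fluorescence.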

The target in assay [5] is T1, Intercellular adhesion molecule (ICAM-1), Integrin alpha-L/beta-2. Kind of assay: Inhibition of HL-60 cell adhesion to purified ICAM-1 by LFA-1. The format is functional, cell-based. The essentials:
as §1

Another assay deals with Integrin alpha-M/beta-2 (Homo sapiens, UniProt P05107+P11215). Kind of assay: Inhibition of neutrophil cell Mac-1 mediated adhesion to purified ICAM-1, no effect up to 20 […]. The format is functional, cell-based.
Sequence of Integrin alpha-M/beta-2 (P05107 23-769 limits assumed, other chains not shown): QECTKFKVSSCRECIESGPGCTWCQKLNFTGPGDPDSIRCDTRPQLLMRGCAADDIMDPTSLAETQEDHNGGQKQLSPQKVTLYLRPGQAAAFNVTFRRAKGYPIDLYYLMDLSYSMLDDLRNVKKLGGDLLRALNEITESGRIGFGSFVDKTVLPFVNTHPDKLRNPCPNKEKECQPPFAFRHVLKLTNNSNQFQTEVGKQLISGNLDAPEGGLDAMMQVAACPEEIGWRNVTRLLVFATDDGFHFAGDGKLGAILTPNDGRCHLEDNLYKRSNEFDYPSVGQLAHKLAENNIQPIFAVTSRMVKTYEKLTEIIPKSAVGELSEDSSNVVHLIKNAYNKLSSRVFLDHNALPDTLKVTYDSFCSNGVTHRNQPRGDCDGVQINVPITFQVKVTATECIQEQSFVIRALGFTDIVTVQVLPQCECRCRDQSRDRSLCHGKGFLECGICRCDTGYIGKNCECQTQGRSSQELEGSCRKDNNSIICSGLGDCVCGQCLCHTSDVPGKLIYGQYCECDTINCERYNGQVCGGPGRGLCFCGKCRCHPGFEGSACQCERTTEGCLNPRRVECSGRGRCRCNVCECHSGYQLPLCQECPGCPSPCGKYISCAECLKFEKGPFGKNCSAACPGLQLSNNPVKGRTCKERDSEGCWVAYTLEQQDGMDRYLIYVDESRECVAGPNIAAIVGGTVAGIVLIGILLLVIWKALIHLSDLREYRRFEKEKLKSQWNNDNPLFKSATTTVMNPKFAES
Assay [6] deals with HL-60. Kind of assay: The concentration of compound required to inhibit 50% interaction (IC50 ) was measured on LFA-1/ICAM-1 mediated cells using cell/cell adherence assay on the HL60/U937 test system. Type of assay: functional, cell-based. The settings on record: Homo sapiens.

The record followed here is ChEMBL document CHEMBL1128707, “Novel thiazole based heterocycles as inhibitors of LFA-1/ICAM-1 mediated cell adhesion” (J Med Chem, 1995).

Molecules are shown by their SMILES.

T1 sequence (P20701 whole entry): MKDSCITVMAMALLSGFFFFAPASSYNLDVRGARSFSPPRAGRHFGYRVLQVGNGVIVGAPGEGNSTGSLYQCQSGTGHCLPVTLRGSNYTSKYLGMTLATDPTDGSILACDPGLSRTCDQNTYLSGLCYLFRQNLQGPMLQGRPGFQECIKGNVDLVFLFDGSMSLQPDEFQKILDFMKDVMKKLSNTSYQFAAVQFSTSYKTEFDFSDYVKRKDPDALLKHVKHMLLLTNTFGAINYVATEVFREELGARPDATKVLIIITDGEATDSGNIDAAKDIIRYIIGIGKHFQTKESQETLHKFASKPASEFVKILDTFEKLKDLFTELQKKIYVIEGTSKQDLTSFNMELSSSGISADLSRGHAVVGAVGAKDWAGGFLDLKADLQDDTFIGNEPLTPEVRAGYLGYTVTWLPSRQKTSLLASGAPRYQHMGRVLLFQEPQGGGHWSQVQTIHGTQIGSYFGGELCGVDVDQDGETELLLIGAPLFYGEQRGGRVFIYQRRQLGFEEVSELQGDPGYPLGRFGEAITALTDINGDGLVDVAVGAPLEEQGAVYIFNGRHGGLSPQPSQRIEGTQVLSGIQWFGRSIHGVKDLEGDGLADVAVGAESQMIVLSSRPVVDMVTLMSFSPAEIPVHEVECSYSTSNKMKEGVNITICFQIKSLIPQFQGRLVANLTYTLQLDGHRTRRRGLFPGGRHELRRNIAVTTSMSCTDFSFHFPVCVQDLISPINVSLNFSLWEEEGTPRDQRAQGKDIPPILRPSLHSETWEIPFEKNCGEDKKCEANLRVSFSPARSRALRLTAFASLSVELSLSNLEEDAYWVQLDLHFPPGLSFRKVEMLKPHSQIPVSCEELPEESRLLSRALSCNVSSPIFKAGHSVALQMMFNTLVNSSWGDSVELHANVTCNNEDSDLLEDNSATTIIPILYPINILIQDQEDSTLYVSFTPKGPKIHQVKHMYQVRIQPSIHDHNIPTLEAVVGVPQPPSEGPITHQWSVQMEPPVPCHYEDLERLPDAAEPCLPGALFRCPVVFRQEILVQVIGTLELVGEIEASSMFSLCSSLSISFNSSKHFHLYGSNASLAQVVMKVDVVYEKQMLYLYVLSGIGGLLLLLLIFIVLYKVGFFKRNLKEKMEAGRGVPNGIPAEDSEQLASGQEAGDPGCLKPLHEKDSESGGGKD
T1 sequence (P05362 whole entry): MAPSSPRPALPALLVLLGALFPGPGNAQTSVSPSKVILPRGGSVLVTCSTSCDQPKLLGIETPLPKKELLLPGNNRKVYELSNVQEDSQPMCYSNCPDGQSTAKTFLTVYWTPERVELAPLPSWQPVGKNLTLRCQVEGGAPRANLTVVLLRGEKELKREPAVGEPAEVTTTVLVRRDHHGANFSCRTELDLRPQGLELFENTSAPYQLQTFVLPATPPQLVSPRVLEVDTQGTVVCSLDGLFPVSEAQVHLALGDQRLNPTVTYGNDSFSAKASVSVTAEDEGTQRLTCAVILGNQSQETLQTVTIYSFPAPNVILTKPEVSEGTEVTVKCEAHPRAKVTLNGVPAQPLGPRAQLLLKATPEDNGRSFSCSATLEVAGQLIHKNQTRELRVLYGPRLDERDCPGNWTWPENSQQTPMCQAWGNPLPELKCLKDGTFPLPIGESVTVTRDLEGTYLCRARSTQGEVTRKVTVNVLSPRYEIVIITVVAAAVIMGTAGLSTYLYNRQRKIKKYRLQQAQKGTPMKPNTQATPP
T1 sequence (P05107 whole entry): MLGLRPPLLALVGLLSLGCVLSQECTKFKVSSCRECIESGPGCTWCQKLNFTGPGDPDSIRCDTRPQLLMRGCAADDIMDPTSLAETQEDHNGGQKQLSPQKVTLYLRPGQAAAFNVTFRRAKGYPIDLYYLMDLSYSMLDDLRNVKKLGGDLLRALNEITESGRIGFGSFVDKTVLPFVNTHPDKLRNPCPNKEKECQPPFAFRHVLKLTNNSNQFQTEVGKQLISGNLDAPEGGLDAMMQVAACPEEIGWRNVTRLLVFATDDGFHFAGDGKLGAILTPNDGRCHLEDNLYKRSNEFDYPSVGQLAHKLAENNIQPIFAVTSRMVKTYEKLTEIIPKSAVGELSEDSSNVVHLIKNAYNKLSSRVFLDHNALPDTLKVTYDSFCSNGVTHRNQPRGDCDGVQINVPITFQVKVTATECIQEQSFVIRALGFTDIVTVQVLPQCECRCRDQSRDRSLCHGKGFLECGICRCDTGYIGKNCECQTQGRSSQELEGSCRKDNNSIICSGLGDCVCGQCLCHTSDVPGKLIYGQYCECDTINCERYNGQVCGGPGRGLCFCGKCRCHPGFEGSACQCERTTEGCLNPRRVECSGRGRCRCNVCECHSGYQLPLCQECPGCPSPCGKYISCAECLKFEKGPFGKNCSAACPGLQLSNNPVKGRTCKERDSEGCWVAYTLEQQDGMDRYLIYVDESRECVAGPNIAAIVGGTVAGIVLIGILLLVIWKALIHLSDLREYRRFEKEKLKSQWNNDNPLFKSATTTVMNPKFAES

`CCOC(=O)CCCNC(=O)c1cnn(-c2nc(-c3cccc(C(F)(F)F)c3)cs2)c1C`: the inhibition (usually how much of the control response was suppressed) in assay [1] was found to be 0%. In turn, `COc1cc(-c2csc(-n3ncc(C(=O)NCCCO)c3C)n2)cc(OC)c1OC` had an inhibition in assay [1] of 0%. `Cc1c(C(=O)NCCCO)cnn1-c1nc(-c2cccc(Cl)c2)cs1` returned an inhibition in assay [1] of 20%. Still for that read-out and setting: then `COCCCNC(=O)c1cnn(-c2nc(-c3cccc(C(F)(F)F)c3)cs2)c1C`, with 48%; and `Cc1c(C(=O)NCCCCCO)cnn1-c1nc(-c2cccc(C(F)(F)F)c2)cs1`, with 0%. In assay [1], `CCc1c(C(=O)NCCCN2CCCC2=O)cnn1-c1nc(-c2cccc(C(F)(F)F)c2)cs1` returned an inhibition of 10%. For `CCc1c(C(=O)NCCCn2ccnc2)cnn1-c1nc(-c2cccc(C(F)(F)F)c2)cs1`, the inhibition in assay [1] was determined as 34%. Turning to `Cc1c(C(=O)NCCCO)cnn1-c1nc(-c2cccc(C(F)(F)F)c2)cs1`, the IC50 (usually the concentration that inhibits the measured activity by half) with HL-60 [2] is “No effect”; in assay [3] it was 5 µM; in assay [4], “No effect”; in assay [5] it was 5 µM; against Integrin alpha-M/beta-2, “No effect”; in the assay with HL-60 [6], 5 µM. Turning to `CCCc1c(C(=O)NCCCO)cnn1-c1nc(-c2cccc(C(F)(F)F)c2)cs1`, in assay [1], the inhibition came to 26%. Same read-out and setting: then `Cc1c(C(=O)NCCCO)cnn1-c1nc(-c2ccccc2)cs1`, with 5%.

In assay [1], `Cc1ccc(-c2csc(-n3ncc(C(=O)NCCCO)c3C)n2)cc1` displayed an inhibition of 7%. `O=C(NCCCO)c1cnn(-c2nc(-c3cccc(C(F)(F)F)c3)cs2)c1C(F)(F)F` registered an inhibition in assay [1] of 5%. In assay [5], `CCc1c(C(=O)NCCCO)cnn1-c1nc(-c2cccc(C(F)(F)F)c2)cs1` registered an IC50 of 3 µM. In the case of `Cc1c(C(=O)OCCCO)cnn1-c1nc(-c2cccc(C(F)(F)F)c2)cs1`, the inhibition in assay [1] was 25%. In turn, `Cc1c(C(=O)NCCCCO)cnn1-c1nc(-c2cccc(C(F)(F)F)c2)cs1` gave an inhibition in assay [1] of 51%.
